The results in this text go back to ChEMBL document CHEMBL3259628, “Discovery of novel 2-((pyridin-3-yloxy)methyl)piperazines as α7 nicotinic acetylcholine receptor modulators for the treatment of inflammatory disorders” (J Med Chem, 2014).

pIC50: −log10 of the molar value. Calls of active or inactive are those of the source. No cut-off for these calls is given here.

One data set addresses T1, CYP1A2 (Homo sapiens, UniProt P05177).
T1 sequence (P05177 whole entry): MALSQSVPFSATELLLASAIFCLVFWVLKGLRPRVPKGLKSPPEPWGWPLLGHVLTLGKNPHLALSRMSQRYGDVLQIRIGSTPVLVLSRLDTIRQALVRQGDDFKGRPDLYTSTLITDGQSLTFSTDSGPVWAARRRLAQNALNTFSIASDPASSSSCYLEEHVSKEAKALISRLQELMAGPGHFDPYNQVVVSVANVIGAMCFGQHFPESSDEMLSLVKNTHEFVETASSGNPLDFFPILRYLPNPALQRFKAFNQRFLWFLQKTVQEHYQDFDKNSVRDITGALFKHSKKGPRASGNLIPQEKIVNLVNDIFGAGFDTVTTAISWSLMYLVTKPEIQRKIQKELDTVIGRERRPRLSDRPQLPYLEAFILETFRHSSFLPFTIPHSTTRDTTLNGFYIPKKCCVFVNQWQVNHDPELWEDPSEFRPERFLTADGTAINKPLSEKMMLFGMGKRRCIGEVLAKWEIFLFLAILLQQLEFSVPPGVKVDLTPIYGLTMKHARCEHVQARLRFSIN
As to the kind of experiment: Inhibition of CYP1A2 (unknown origin) at 10 uM. Format: ADME. In a few lines: (§1)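 Each of five Cyp isoforms assayed with single probe substrates rather than a substrate cocktail. Run in duplicate at Cerep. IC50 lines come from a 5-concentration titration curve.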

Data set [1] deals with Acetylcholine receptor; alpha1/beta1/delta/gamma (Homo sapiens) (UniProt P02708+P07510+P11230+Q07001). Put plainly: Inhibition of alpha1beta1gammadelta nAChR (unknown origin) at 10 uM. The class given is protein-complex assay. The procedure, abridged:
(§2)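 Receptor, ion channel and transporter binding panel run at Cerep in duplicate. Percent inhibition measured at 10 μM compound.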

In a further data set the target is CYP2D6 (Homo sapiens, UniProt P10635). As to the kind of experiment: Inhibition of CYP2D6 (unknown origin) at 10 uM. Format: ADME. In a few lines:
as §1

A further data set addresses hERG (KCNH2) (Homo sapiens, UniProt Q12809). As to the kind of experiment: Inhibition of human ERG at 1 uM by whole-cell voltage clamp assay.
Another data set addresses CYP2C9 (Homo sapiens, UniProt P11712). Put plainly: Inhibition of CYP2C9 (unknown origin) at 10 uM. The class given is ADME. The procedure, abridged: as §1
In data set [2] the target is Neuronal acetylcholine receptor; alpha4/beta2 (Homo sapiens, UniProt P17787+P43681). As to the kind of experiment: Inhibition of human alpha4beta2 nAChR at 10 uM by binding assay.
A further data set addresses CYP3A4 (Homo sapiens, UniProt P08684). Put plainly: Inhibition of CYP3A4 (unknown origin) at 10 uM. Format: ADME. In a few lines: as §1
In data set [3] the target is Neuronal acetylcholine receptor subunit alpha-7 (Rattus norvegicus, UniProt Q05941). As to the kind of experiment: Inhibition of biotinylated alpha-bungarotoxin binding to alpha7 nAChR in rat PC12 cells by FACS analysis. The class given is cell-based, PC-12. In a few lines:
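Rat PC12 cells in binding buffer (PBS, 1.0% FBS, 0.02% sodium azide), 0.1% DMSO; biotinylated α-bungarotoxin 10 nM final, 1 h at room temperature; nonspecific binding defined with 1.5 μM unlabeled toxin. After washing, phycoerythrin-streptavidin 1.0 μg/mL final, 15 min in the dark; read by FACS. Screened at 10 and 1 μM, then eight-point 3-fold dilution IC50; mean of two or more experiments.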

The target of data set [4] is T2, 5-hydroxytryptamine receptor 3A (Homo sapiens) (UniProt P46098).
T2 sequence (whole entry): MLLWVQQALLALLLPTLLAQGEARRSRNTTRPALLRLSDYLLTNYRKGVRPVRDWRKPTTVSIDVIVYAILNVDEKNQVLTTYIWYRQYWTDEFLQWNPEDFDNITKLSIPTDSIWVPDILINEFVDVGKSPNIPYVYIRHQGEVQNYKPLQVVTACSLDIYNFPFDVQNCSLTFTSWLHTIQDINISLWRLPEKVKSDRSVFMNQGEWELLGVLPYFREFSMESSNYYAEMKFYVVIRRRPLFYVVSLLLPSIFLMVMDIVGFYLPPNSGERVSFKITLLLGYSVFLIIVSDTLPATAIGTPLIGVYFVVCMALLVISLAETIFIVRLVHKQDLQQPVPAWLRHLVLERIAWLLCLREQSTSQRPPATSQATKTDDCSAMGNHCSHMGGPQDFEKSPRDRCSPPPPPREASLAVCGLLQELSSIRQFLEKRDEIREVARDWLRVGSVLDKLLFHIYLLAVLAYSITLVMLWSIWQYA
As to the kind of experiment: Inhibition of 5-HT3 receptor (unknown origin) at 10 uM. In a few lines:
as §2

The target in a further data set is CYP2C19 (Homo sapiens, UniProt P33261). As to the kind of experiment: Inhibition of CYP2C19 (unknown origin) at 10 uM. Format: ADME. In a few lines: as §1
Chain of CYP2C19 (P33261 whole entry): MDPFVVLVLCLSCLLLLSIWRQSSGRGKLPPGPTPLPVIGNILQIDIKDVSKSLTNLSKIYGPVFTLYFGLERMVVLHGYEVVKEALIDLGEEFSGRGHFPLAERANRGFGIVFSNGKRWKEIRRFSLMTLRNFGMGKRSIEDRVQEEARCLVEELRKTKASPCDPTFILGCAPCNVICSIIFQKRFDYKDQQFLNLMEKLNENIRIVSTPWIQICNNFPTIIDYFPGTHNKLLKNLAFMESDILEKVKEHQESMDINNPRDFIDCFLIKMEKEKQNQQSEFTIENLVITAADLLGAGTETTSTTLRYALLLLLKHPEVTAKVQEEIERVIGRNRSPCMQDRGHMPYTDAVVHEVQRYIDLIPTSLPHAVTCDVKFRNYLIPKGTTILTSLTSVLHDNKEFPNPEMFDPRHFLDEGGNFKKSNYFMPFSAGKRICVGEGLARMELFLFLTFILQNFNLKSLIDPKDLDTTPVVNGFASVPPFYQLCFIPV
Data set [5] has as its system Mus musculus. As to the kind of experiment: Antiinflammatory activity against ovalbumin-induced allergic lung inflammation BALB/c mouse model assessed as reduction in eosinophils in brochoalveolar lavage fluid at 1 mg/kg, po bid administered on day 29 to 31 post ovalbumin challenge measured 8 hrs post last challenge relative to vehicle-treated control. Format: functional. The procedure, abridged: (§3)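 Balb/c mice sensitized with ovalbumin by IP injection on days 1 and 14, then challenged intranasally with 100 μg ovalbumin on days 29, 30 and 31. Compound in saline given orally starting 30 min before each challenge; groups of six mice. Sham groups were saline-sensitized and allergen-challenged. BAL taken 8 h after the last challenge, with differential cell counts on slides.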

The subject of data set [6] is Mus musculus. As to the kind of experiment: Antiinflammatory activity against ovalbumin-induced allergic lung inflammation BALB/c mouse model assessed as reduction in neutrophils in brochoalveolar lavage fluid at 1 mg/kg, po bid administered on day 29 to 31 post ovalbumin challenge measured 8 hrs post last challenge relative to vehicle-treated control. To be noted: Bronchoalveolar lavage. The class given is functional. The procedure, abridged: as §3

The subject of data set [7] is Mus musculus. Put plainly: Antiinflammatory activity against ovalbumin-induced allergic lung inflammation BALB/c mouse model assessed as reduction in eosinophils in brochoalveolar lavage fluid at 10 mg/kg, po bid administered on day 29 to 31 post ovalbumin challenge measured 8 hrs post last challenge relative to vehicle-treated control. Format: functional, organism-based. Set-up: dose 10 mg/kg. In a few lines: as §3

In data set [8] the test system is Mus musculus. Put plainly: Antiinflammatory activity against ovalbumin-induced allergic lung inflammation BALB/c mouse model assessed as reduction in total blood cells in brochoalveolar lavage fluid at 10 mg/kg, po bid administered on day 29 to 31 post ovalbumin challenge measured 8 hrs post last challenge relative to vehicle-treated control. The class given is functional, organism-based. Also noted: dose 10 mg/kg. In a few lines:
as §3

The subject of data set [9] is Mus musculus. As to the kind of experiment: Antiinflammatory activity against ovalbumin-induced allergic lung inflammation BALB/c mouse model assessed as reduction in neutrophils in brochoalveolar lavage fluid at 10 mg/kg, po bid administered on day 29 to 31 post ovalbumin challenge measured 8 hrs post last challenge relative to vehicle-treated control. Format: functional, organism-based. Also noted: dose 10 mg/kg. To be noted: Bronchoalveolar lavage. The procedure, abridged:
as §3

Chain of CYP3A4 (P08684 whole entry): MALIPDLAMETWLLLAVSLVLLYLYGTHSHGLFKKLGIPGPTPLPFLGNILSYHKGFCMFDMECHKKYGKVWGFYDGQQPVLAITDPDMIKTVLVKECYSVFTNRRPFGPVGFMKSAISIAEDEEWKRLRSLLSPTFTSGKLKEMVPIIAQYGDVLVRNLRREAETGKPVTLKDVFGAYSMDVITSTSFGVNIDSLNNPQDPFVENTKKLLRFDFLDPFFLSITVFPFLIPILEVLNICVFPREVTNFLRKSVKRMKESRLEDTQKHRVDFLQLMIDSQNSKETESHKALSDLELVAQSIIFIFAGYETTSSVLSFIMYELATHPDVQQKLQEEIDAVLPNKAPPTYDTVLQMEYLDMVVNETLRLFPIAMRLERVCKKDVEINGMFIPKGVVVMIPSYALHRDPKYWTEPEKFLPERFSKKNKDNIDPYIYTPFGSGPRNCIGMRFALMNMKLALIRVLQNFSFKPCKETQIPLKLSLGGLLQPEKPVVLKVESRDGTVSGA
Chain of Neuronal acetylcholine receptor subunit alpha-7 (Q05941 whole entry): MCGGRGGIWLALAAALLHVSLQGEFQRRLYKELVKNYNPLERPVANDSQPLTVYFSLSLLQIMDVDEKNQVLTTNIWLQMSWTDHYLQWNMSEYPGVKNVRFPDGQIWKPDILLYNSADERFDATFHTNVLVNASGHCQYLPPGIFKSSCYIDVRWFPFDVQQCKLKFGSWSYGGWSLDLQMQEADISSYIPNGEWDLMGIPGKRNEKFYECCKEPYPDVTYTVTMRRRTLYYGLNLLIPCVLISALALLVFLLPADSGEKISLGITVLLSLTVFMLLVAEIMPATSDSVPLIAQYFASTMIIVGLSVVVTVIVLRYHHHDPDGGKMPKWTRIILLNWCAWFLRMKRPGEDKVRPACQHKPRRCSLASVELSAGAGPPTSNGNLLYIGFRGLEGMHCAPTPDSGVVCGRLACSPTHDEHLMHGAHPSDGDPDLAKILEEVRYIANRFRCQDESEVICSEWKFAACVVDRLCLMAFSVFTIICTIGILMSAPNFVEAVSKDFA
Chain of hERG (KCNH2) (Q12809 whole entry): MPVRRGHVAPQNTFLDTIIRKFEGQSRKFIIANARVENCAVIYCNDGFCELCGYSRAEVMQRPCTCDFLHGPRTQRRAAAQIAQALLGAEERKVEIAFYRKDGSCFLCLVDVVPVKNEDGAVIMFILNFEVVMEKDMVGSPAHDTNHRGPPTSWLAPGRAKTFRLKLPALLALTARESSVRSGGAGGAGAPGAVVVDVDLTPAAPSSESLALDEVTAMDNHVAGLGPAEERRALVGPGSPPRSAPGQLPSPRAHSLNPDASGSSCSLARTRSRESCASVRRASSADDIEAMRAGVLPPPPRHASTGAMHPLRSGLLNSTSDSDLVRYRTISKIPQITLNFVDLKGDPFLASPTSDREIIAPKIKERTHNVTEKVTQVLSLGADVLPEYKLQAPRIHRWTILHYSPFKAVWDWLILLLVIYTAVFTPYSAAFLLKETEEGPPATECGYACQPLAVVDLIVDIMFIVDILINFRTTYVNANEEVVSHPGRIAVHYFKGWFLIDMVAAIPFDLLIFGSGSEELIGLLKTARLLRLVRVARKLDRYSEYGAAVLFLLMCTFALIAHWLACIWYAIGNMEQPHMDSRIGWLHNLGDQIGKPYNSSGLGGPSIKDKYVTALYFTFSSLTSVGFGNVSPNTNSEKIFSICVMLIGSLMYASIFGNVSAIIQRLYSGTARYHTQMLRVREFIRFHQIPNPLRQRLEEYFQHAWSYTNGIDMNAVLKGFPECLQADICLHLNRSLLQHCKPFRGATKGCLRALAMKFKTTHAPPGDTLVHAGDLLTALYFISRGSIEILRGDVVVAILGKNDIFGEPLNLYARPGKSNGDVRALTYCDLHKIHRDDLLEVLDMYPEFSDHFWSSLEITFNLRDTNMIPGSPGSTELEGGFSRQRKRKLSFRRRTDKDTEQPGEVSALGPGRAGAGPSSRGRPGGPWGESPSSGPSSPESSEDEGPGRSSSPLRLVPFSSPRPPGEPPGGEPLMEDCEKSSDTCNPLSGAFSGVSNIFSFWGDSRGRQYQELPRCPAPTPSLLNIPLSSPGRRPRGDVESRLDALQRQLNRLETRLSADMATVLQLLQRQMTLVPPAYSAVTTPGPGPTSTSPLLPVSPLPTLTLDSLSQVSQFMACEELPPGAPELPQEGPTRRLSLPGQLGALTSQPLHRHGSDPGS
Chain of CYP2C9 (P11712 whole entry): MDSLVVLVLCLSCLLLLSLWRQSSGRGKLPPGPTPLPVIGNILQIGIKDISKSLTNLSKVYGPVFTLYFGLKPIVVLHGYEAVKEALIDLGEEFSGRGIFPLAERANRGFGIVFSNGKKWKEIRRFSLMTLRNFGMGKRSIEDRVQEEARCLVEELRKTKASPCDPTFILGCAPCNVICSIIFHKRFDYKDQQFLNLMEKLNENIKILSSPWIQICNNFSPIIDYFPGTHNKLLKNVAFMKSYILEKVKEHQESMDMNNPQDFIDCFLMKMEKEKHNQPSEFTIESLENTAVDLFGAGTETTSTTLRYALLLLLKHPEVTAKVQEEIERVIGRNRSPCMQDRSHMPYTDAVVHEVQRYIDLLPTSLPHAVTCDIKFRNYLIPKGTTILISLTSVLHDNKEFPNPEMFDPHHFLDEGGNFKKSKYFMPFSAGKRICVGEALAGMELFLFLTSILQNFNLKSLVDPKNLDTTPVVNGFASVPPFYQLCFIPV
Chain of CYP2D6 (P10635 whole entry): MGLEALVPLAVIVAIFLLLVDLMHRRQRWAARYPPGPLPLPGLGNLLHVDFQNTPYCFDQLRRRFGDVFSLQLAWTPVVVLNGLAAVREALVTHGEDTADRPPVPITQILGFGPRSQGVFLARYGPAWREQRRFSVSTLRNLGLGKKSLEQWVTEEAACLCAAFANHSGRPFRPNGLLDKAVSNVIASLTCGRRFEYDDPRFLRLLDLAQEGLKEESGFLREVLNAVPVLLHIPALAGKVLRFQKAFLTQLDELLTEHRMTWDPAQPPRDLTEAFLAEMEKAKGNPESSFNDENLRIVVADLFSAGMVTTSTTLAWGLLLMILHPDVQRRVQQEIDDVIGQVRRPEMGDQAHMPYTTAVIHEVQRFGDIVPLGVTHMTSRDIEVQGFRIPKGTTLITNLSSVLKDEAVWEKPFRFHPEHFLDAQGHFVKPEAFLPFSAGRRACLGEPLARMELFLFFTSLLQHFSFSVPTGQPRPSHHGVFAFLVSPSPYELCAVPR

Take `O=C(c1ccccc1)c1ccc(NC(=O)N2CCNCC2COc2cccnc2)cc1` (racemic): the inhibition (as a rule, the relative decrease from the control value, in per cent) at 10 µM on CYP1A2 came out at 16%; on CYP2D6 it was 7%; on CYP2C9 it was 62%; on CYP3A4, 23%; at CYP2C19 it was 49%. For the same molecule, the inhibition worked out at 10% in data set [1], 18% in data set [2] and 16% in [4]. In addition, the inhibition at 1 µM against hERG (KCNH2) was determined as 40%. Also, the pIC50 (commonly the negative decadic logarithm of the IC50, by convention in mol/L) in [3] was 7.39.

With `COc1ccc(NC(=O)N2CCNC[C@H]2COc2cccnc2)cc1`, the figures for the inhibition in data set [1] and in data set [4] were 2% and 7%, respectively. The inhibition entry in the data set with Mus musculus [5] and in the data set with Mus musculus [6] was “inactive” throughout. Besides, the pIC50 in data set [3] was 4.74.

Regarding `Cc1cc(NC(=O)N2CCNCC2COc2cccnc2)ccc1Br` (racemic), the inhibition at 10 µM came to 48% at CYP1A2; 85% against CYP2D6; 21% against CYP2C9; 80% on CYP3A4; 51% against CYP2C19. Further, the figures for the inhibition in data set [1], in data set [2] and in data set [4] were 23%, 15% and 80%, respectively. In addition, at hERG (KCNH2), the inhibition at 1 µM was 27%. The same molecule showed a pIC50 in [3] of 7.85.

`Fc1cc(F)c2nc(N3CCNCC3COc3cccnc3)sc2c1` (racemic): the inhibition at 10 µM against CYP1A2 is 67%; at CYP2D6, 72%; against CYP2C9, 26%; at CYP3A4, 83%; on CYP2C19, 70%. Further, the figures for the inhibition in data set [1], in data set [2] and in [4] were 12%, 45% and 91%, respectively. In addition, the inhibition at 1 µM on hERG (KCNH2) stood at 36%. The pIC50 in [3] was 7.72.

Consider `COc1ccc(NC(=O)N2CCNCC2COc2cccnc2)cc1Cl` (racemic), for which the inhibition at 10 µM was found to be 20% on CYP1A2; 25% against CYP2D6; 10% on CYP2C9; 66% at CYP3A4; 47% against CYP2C19. The inhibition in [1] worked out at 17%; in [2], 23%; in data set [4], 40%. For the same molecule, the inhibition at 1 µM on hERG (KCNH2) amounted to 17%. Moreover, the pIC50 in data set [3] was 7.35.

As for `O=C(Nc1ccc(Br)cc1F)N1CCNCC1COc1cccnc1` (racemic), the inhibition at 10 µM against CYP1A2 is 13%; on CYP2D6, 41%; on CYP2C9, 7%; on CYP3A4, 58%; against CYP2C19, 32%. The inhibition in data set [1] came out at 7%; in data set [2], 30%; in data set [4] it was 47%. In addition, the inhibition at 1 µM on hERG (KCNH2) came to 18%. For the same molecule, the pIC50 in data set [3] is 7.38.

As for `COc1ccc(NC(=O)N2CCNCC2COc2cccnc2)cc1` (racemic), the inhibition at 10 µM was found to be 11% against CYP1A2; 0% on CYP2D6; 14% on CYP2C9; 7% on CYP3A4; 17% on CYP2C19. The inhibition in data set [1] was -8%; in data set [2] it was 33%; in [4] it was 23%. For the same molecule, the inhibition at 1 µM against hERG (KCNH2) was determined as 15%. Also, the inhibition entry with Mus musculus [7], in the data set with Mus musculus [8] and with Mus musculus [9] was “Active” each time. Besides, in [3], the pIC50 was 7.22.

Take `c1cncc(OCC2CNCCN2c2nc3ccccc3o2)c1` (racemic): the inhibition at 10 µM against CYP1A2 turned out to be 36%; at CYP2D6 it was 87%; at CYP2C9, 20%; against CYP3A4, 17%; on CYP2C19, 24%. The inhibition in [1] is -2%; in data set [2], 89%; in data set [4], 95%. The inhibition at 1 µM against hERG (KCNH2) stood at 22%. Also, in [3], the pIC50 was 6.97.

As to `Brc1ccc2oc(N3CCNC[C@@H]3COc3cccnc3)nc2c1`, the values for the inhibition in data set [1], in [2] and in data set [4] were -3%, 96% and 100%, respectively. The pIC50 in [3] was 7.17.

Take `Fc1cccc2sc(N3CCNCC3COc3cccnc3)nc12` (racemic): the inhibition at 10 µM stood at 63% on CYP1A2; 60% on CYP2D6; 28% against CYP2C9; 75% against CYP3A4; 60% against CYP2C19. Also, the inhibition in [1] came out at 20%; in data set [2], 53%; in data set [4] it was 99%. In addition, the inhibition at 1 µM against hERG (KCNH2) came to 19%. For the same molecule, the pIC50 in [3] was 7.77.

Regarding `COc1ccc2nc(N3CCNC[C@@H]3COc3cccnc3)sc2c1`, the inhibition at 10 µM was 63% at CYP1A2; 50% on CYP2D6; 33% against CYP2C9; 49% against CYP3A4; 78% at CYP2C19. Besides, the inhibition in [1] came out at 9%; in data set [2], 83%; in [4] it was 99%. Also, the inhibition at 1 µM on hERG (KCNH2) was determined as 36%. In addition, the pIC50 in data set [3] was 7.34.

In the case of `COc1ccc(OC(=O)N2CCNCC2COc2cccnc2)cc1` (racemic), the inhibition was 2% in data set [1], 90% in data set [2] and 39% in [4]. In data set [3], this molecule showed a pIC50 of 7.96.
